Laboratory results published in ChEMBL document CHEMBL1137766, “Synthesis and biological evaluation of 3,4,6-triaryl-2-pyranones as a potential new class of anti-breast cancer agents” (Bioorg Med Chem, 2009).
Active and inactive are the calls of the source. The calls are words filed in the database; no cut-off is given here.

How the values were obtained:
[1] = system: MCF7; experiment: Antiproliferative activity against human MCF7 cells expressing estrogen receptor after 48 hrs by MTT assay; assay type: functional, cell-based; settings: MCF7, 48 h
Summary of the method: (§1)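 MTT reduction: 1 × 10⁴ cells/well seeded in DMEM with 10% FBS, incubated 24 h at 37 °C in CO₂. Compounds diluted in culture medium and applied for 48 h. MTT (5 mg/mL stock) added for 4 h, formazan dissolved in DMSO, absorbance read at 540 nm. IC50 taken from growth inhibition. Vehicle control 0.001% DMSO.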

[2] = Cytotoxicity against osteoblasts after 48 hrs by MTT assay; assay type: cell-based; settings: osteoblast
[3] = system: Vero; experiment: Cytotoxicity against african green monkey Vero cells after 48 hrs by MTT assay; assay type: cell-based; settings: chlorocebus sabaeus
[4] = system: MDA-MB-231; experiment: Antiproliferative activity against human estrogen receptor deficient MDA-MB-231 cells after 48 hrs by MTT assay; assay type: functional, cell-based; settings: MDA-MB-231, 48 h; summary of the method: as §1
[5] = target: T1, Prostaglandin G/H synthase 2 (Homo sapiens, UniProt P35354)
T1 sequence (P35354 whole entry): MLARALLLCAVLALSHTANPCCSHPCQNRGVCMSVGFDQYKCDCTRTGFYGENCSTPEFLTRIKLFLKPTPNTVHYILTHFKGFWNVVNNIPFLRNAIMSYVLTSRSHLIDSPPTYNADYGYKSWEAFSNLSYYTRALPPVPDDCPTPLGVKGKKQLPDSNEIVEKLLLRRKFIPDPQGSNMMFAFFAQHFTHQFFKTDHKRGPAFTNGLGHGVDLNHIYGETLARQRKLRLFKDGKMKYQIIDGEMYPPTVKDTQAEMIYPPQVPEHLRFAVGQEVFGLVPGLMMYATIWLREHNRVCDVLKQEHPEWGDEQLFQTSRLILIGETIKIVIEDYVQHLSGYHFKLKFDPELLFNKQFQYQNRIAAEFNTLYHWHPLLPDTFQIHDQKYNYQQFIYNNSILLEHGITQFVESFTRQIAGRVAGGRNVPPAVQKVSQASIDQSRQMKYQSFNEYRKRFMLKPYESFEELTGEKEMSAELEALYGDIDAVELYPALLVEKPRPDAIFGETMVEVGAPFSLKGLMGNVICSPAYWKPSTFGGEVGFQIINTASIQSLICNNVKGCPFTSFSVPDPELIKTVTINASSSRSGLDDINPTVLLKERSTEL

[6] = system: MCF7; experiment: Induction of apoptosis in human MCF7 cells assessed as DNA fragmentation at 20 uM after 24 hrs by ELISA; assay type: functional, cell-based
Summary of the method: (§2)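 BrdU-labelled cells incubated with compound for 24 h. Cells lysed 30 min at rt and spun at 250g for 10 min. Supernatant captured on adsorbed anti-DNA antibody, fixed by microwave 5 min, then probed 90 min with peroxidase anti-BrdU; OD read at 370 nm. Kit positive and negative controls used. Duplicates from two independent experiments.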

[7] = system: MDA-MB-231; experiment: Induction of apoptosis in human MDA-MB-231 cells assessed as morphological changes at 10 uM after 18 hrs using Hoechst 33342 staining by fluorescent microscopy; assay type: functional, cell-based
Summary of the method: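 10,000 cells seeded on 18-mm coverslips and grown 24 h. Medium replaced, then cells treated with 10 µM compound for 18 h. Stained with Hoechst 33342 0.5 µg/ml in 4% paraformaldehyde for 30 min at 37 °C. Random fields imaged by fluorescence microscopy; viable versus apoptotic cells judged qualitatively by fluorescence and nuclear fragmentation.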

[8] = system: MDA-MB-231; experiment: Induction of apoptosis in human MDA-MB-231 cells assessed as DNA fragmentation at 20 uM after 24 hrs by ELISA; assay type: functional, cell-based; summary of the method: as §2
[9] = system: MDA-MB-231; experiment: Induction of apoptosis in human MDA-MB-231 cells assessed as caspase induction at 20 uM after 24 hrs by fluorescence assay; assay type: functional, cell-based
[10] = target: T2, Estrogen receptor (Homo sapiens) (UniProt P03372); experiment: Transactivation of ERalpha expressed in african green monkey COS7 cells at 5 uM after 24 hrs by luciferase reporter gene assay; assay type: cell-based; settings: COS-7
T2 sequence (whole entry): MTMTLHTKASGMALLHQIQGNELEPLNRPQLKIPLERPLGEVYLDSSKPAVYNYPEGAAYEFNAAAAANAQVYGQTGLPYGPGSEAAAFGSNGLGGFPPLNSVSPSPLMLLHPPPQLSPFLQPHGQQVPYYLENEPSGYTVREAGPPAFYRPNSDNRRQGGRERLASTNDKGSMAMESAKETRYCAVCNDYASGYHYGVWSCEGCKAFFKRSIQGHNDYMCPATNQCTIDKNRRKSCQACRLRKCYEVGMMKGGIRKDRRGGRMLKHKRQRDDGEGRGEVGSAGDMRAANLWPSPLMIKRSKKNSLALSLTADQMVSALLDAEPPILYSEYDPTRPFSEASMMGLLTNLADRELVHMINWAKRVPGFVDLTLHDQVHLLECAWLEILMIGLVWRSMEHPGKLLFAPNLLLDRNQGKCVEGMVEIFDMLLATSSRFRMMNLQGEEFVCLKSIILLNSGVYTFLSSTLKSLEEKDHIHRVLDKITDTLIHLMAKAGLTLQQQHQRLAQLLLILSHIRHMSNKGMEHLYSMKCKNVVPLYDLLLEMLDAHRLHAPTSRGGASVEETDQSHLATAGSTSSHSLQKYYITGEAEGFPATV
Summary of the method: (§3)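 Cos-7 cells, 40,000 per well, seeded 24 h before co-transfection with 200 ng pGL3-Gal4Tk-Luc reporter plus ERα or ERβ expression plasmid and pRL-CMV. Compounds given, then cells harvested 24 h post-transfection for dual-luciferase assay. Firefly signal normalised to Renilla and GFP, expressed as fold over VP-16 control. Mean ± SD of three independent experiments.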

[11] = system: MCF7; experiment: Induction of apoptosis in human MCF7 cells assessed as DNA fragmentation at 10 uM after 24 hrs by ELISA; assay type: functional, cell-based; summary of the method: as §2
[12] = target: Estrogen receptor beta (Homo sapiens) (UniProt Q92731); experiment: Transactivation of ERbeta expressed in african green monkey COS7 cells at 5 uM after 24 hrs by luciferase reporter gene assay; assay type: cell-based; settings: COS-7; summary of the method: as §3
Sequence of Estrogen receptor beta (Homo sapiens) (Q92731 whole entry): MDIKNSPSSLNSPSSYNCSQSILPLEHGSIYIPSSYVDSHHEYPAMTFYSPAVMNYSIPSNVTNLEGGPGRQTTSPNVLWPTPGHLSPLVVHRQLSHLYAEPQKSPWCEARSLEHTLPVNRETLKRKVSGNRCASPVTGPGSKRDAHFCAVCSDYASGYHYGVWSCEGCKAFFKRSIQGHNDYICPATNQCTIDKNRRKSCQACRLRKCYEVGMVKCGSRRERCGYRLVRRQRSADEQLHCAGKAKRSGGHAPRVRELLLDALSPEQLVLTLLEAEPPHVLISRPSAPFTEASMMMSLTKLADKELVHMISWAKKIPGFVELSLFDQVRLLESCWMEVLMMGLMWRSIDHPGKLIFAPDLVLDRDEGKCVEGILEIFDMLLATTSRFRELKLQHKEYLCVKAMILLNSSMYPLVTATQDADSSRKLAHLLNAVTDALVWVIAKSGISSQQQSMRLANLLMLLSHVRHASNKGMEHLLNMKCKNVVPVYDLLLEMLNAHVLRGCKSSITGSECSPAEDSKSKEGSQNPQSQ

[13] = system: MCF7; experiment: Induction of apoptosis in human MCF7 cells assessed as caspase induction at 20 uM after 24 hrs by fluorescence assay; assay type: functional, cell-based
Summary of the method: (§4)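 Caspase kit covering caspases 2, 3, 6, 7, 8, 9 and 10. MCF-7 cells serum-deprived 4 h, then treated with compound for 24 h at various concentrations. DEVD-rhodamine-110 substrate added; released rhodamine-110 fluorescence read at 560 nm. Camptothecin-treated U937 cells served as positive control. Duplicates from two independent experiments.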

[14] = system: MDA-MB-231; experiment: Induction of apoptosis in human MDA-MB-231 cells assessed as caspase induction at 40 uM after 24 hrs by fluorescence assay; assay type: functional, cell-based
[15] = system: MDA-MB-231; experiment: Induction of apoptosis in human MDA-MB-231 cells assessed as DNA fragmentation at 10 uM after 24 hrs by ELISA; assay type: functional, cell-based; summary of the method: as §2
[16] = system: MCF7; experiment: Induction of apoptosis in human MCF7 cells assessed as caspase induction at 40 uM after 24 hrs by fluorescence assay; assay type: functional, cell-based; summary of the method: as §4

| Structure (SMILES) | IC50 [1] | IC50 [4] | Activity [2] | Activity [3] | other results |
| --- | --- | --- | --- | --- | --- |
| O=c1oc(-c2ccc(OCCN3CCCC3)cc2)cc(-c2ccccc2)c1-c1ccccc1 | 25 µM | 34 µM | Toxic | Toxic |  |
| COc1ccc(-c2cc(-c3ccccc3)c(-c3ccc(S(C)(=O)=O)cc3)c(=O)o2)cc1 |  |  |  |  | IC50 [5]: 0.02 µM |
| O=c1oc(-c2ccc(O)cc2)cc(-c2ccccc2)c1-c1ccc(O)cc1 | 26 µM | > 100 µM |  |  |  |
| O=c1oc(-c2ccc(O)cc2)cc(-c2ccccc2)c1-c1ccccc1 | 21 µM | 13 µM | Toxic | Toxic |  |
| COc1ccc(-c2cc(-c3ccccc3)oc(=O)c2-c2ccc(O)cc2)cc1 | > 50 µM | > 100 µM |  |  |  |
| CC/C(=C(\c1ccccc1)c1ccc(OCCN(C)C)cc1)c1ccccc1 [TAMOXIFEN] | 10 µM | 20 µM |  |  |  |
| O=c1oc(-c2ccccc2)cc(-c2ccc(OCCN3CCCC3)cc2)c1-c1ccccc1 | 14 µM | 9 µM | Toxic | Toxic |  |
| O=c1oc(-c2ccccc2)cc(-c2ccc(O)cc2)c1-c1ccc(O)cc1 | 24 µM | 27 µM | Non-toxic | Non-toxic | Activity [6]: Active; Activity [7]: Active; Activity [8]: Active; Activity [9]: inactive; Activity [10]: inactive; Activity [11]: Active; Activity [12]: inactive; Activity [13]: Active; Activity [14]: inactive |
| O=c1oc(-c2ccc(O)cc2)cc(-c2ccc(O)cc2)c1-c1ccccc1 | 14 µM | 26 µM | Non-toxic | Non-toxic | Activity [6]: Active; Activity [15]: Active; Activity [7]: Active; Activity [8]: Active; Activity [9]: inactive; Activity [10]: inactive; Activity [12]: inactive; Activity [13]: Active; Activity [14]: inactive |
| COc1ccc(-c2cc(-c3ccccc3)c(-c3ccc(O)cc3)c(=O)o2)cc1 | 14 µM | 17 µM | Non-toxic | Non-toxic | Activity [6]: inactive; Activity [7]: Active; Activity [9]: inactive; Activity [10]: inactive; Activity [11]: inactive; Activity [12]: inactive; Activity [13]: Active; Activity [14]: inactive |
| O=c1oc(-c2ccccc2)cc(-c2ccccc2)c1-c1ccc(O)cc1 | 25 µM | 38 µM | Non-toxic | Non-toxic | Activity [6]: inactive; Activity [7]: Active; Activity [16]: Active; Activity [10]: inactive; Activity [11]: inactive; Activity [12]: inactive |

More lines, main results first:

| IC50 [1] | IC50 [4] | Structure (SMILES) | Activity [2] | Activity [3] | other results |
| --- | --- | --- | --- | --- | --- |
| 23 µM | > 100 µM | O=c1oc(-c2ccccc2)cc(-c2ccccc2)c1-c1ccc(OCCN2CCCC2)cc1 |  |  |  |
| 38 µM | > 100 µM | O=c1oc(-c2ccccc2)cc(-c2ccc(O)cc2)c1-c1ccccc1 |  |  |  |
| 16 µM | 12 µM | COc1ccc(-c2cc(-c3ccccc3)oc(=O)c2-c2ccc(OCCN3CCCCC3)cc2)cc1 | Toxic | Toxic |  |
| 26 µM | 11 µM | O=c1oc(-c2ccccc2)cc(-c2ccc(OCCN3CCCCC3)cc2)c1-c1ccccc1 | Toxic | Toxic |  |
| 24 µM | > 100 µM | O=c1oc(-c2ccc(OCCN3CCCCC3)cc2)cc(-c2ccccc2)c1-c1ccccc1 |  |  |  |
| > 50 µM | > 100 µM | O=c1oc(-c2ccccc2)cc(-c2ccccc2)c1-c1ccc(OCCN2CCCCC2)cc1 |  |  |  |
